Results published in ChEMBL document CHEMBL5329164, “Design, synthesis, and evaluation of BTK-targeting PROTACs with optimized bioavailability in vitro and in vivo” (RSC Med Chem, 2023).

How the values were obtained:
[1] = Solubility in DMSO:Cremophor EL:1xPBS mixture at 10 mg/ml; type: physicochemical
[2] = Solubility in DMSO:Cremophor EL:1xPBS mixture at 10 mg/ml incubated for 7 days; type: physicochemical; conditions: 168 h, time 7 day
[3] = Apparent permeability across apical to basal side in MDCK-II cells assessed as compound recovery at 10 uM measured for 120 mins by LC-MS/MS analysis; type: ADME, cell-based, Canis lupus familiaris; conditions: dog, read-out: Drug recovery
Summary of the method: (§1)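 MDCK monolayers were grown on Transwell inserts (5 x 10^4 cells/cm²) and used at day 5. Compound at 10 μM in HBSS with 10 mM Hepes, pH 7.40, was dosed apically or basolaterally and incubated at 37±1 °C. Receiver and donor samples were taken at 120 min and quantified by LC-MS/MS against an internal standard. Lucifer yellow passage below 1% confirmed monolayer integrity.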

[4] = AUClast in BALB/c mouse at 5 mg/kg, po measured for 24 hrs by LCMS analysis; type: ADME, organism-based; set-up: dose 5 mg/kg, time 24 hrs, route po; conditions: in vivo
Summary of the method: (§2)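 Male Balb/c mice, 9 per group, dosed intragastrically at 5 mg/kg; the same compounds were also given iv at 2 mg/kg. Blood was drawn into EDTA-K2 tubes at 0.25, 0.5, 1, 2, 4, 6, 8 and 24 h. Plasma proteins were precipitated with acetonitrile containing tolbutamide. Quantification was by LC-MS on a C18 column with a formic acid water/acetonitrile gradient.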

[5] = Half life in BALB/c mouse at 5 mg/kg, po measured for 24 hrs by LCMS analysis; type: ADME, organism-based; conditions: in vivo; summary of the method: as §2
[6] = Stability in monkey liver microsomes assessed as half life at 1 uM preincubated for 10 mins followed by reaction initiation measured upto 60 mins in presence of NADPH; type: ADME, Macaca mulatta, Microsome; conditions: rhesus monkey, time < 70 min
Summary of the method: (§3)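 Compound at 1 μM final was incubated with 0.5 mg/mL mouse, rat, dog, monkey or human liver microsomes in 100 mM PBS, pH 7.4, with 1 mM NADPH at 37 °C after a 10 min preincubation. Reactions were stopped at 0, 5, 15, 30 and 60 min with ice-cold acetonitrile containing tolbutamide. Supernatants were taken for bioanalysis.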

[7] = AUClast in BALB/c mouse at 2 mg/kg, iv measured for 24 hrs by LCMS analysis; type: ADME, organism-based; set-up: time 24 hrs, dose 2 mg/kg, route iv; conditions: in vivo
Summary of the method: (§4)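 Male Balb/c mice, 9 per group, dosed intravenously at 2 mg/kg. Blood was drawn into EDTA-K2 tubes at 0.083, 0.25, 0.5, 1, 2, 4, 6, 8 and 24 h. Plasma was separated by centrifugation at 2000 g for 10 min and precipitated with acetonitrile containing tolbutamide internal standard. Analysis was by LC-MS on a polar C18 column with a water/acetonitrile 0.1% formic acid gradient.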

[8] = Oral bioavailability in BALB/c mouse at 5 mg/kg measured for 24 hrs by LCMS analysis; type: ADME, organism-based; conditions: in vivo; summary of the method: as §2
[9] = Stability in rat liver microsomes assessed as intrinsic clearance measured per mg protein at 1 uM preincubated for 10 mins followed by reaction initiation measured upto 60 mins in presence of NADPH; type: ADME, Microsome; conditions: time < 70 min, read-out: CLH; summary of the method: as §3
[10] = Cmax in BALB/c mouse at 5 mg/kg, po measured for 24 hrs by LCMS analysis; type: ADME, organism-based; set-up: dose 5 mg/kg, time 24 hrs, route po; conditions: in vivo; summary of the method: as §2
[11] = Stability in dog liver microsomes assessed as half life at 1 uM preincubated for 10 mins followed by reaction initiation measured upto 60 mins in presence of NADPH; type: ADME, Canis lupus familiaris, Microsome; conditions: time < 70 min; summary of the method: as §3
[12] = Stability in dog liver microsomes assessed as intrinsic clearance measured per mg protein at 1 uM preincubated for 10 mins followed by reaction initiation measured upto 60 mins in presence of NADPH; type: ADME, Canis lupus familiaris, Microsome; conditions: time < 70 min, read-out: CLH; summary of the method: as §3
[13] = Clearance in BALB/c mouse at 2 mg/kg, iv measured for 24 hrs by LCMS analysis; type: ADME, organism-based; conditions: in vivo; summary of the method: as §4
[14] = Apparent permeability across basal to apical side in MDCK-II cells assessed as compound recovery at 10 uM measured for 120 mins by LC-MS/MS analysis; type: ADME, cell-based, Canis lupus familiaris; conditions: dog, read-out: Drug recovery; summary of the method: as §1
[15] = Stability in mouse liver microsomes assessed as intrinsic clearance measured per mg protein at 1 uM preincubated for 10 mins followed by reaction initiation measured upto 60 mins in presence of NADPH; type: ADME, Microsome; conditions: time < 70 min, read-out: CLH; summary of the method: as §3
[16] = Stability in rat liver microsomes assessed as half life at 1 uM preincubated for 10 mins followed by reaction initiation measured upto 60 mins in presence of NADPH; type: ADME, Microsome; conditions: time < 70 min; summary of the method: as §3
[17] = Stability in mouse liver microsomes assessed as half life at 1 uM preincubated for 10 mins followed by reaction initiation measured upto 60 mins in presence of NADPH; type: ADME, Microsome; conditions: time < 70 min; summary of the method: as §3
[18] = Apparent permeability across basal to apical side in MDCK-II cells at 10 uM measured for 120 mins by LC-MS/MS analysis; type: ADME, cell-based, Canis lupus familiaris; conditions: dog
Summary of the method: (§5)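 MDCK monolayers were grown on Transwell inserts (5 x 10^4 cells/cm²) and used at day 5. Compound at 10 μM in HBSS with 10 mM Hepes, pH 7.40, was dosed apically or basolaterally and incubated at 37±1 °C. Lucifer yellow passage below 1% confirmed monolayer integrity.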

[19] = Stability in human liver microsomes assessed as half life at 1 uM preincubated for 10 mins followed by reaction initiation measured upto 60 mins in presence of NADPH; type: ADME, Microsome; conditions: time < 70 min; summary of the method: as §3
[20] = Stability in human liver microsomes assessed as intrinsic clearance measured per mg protein at 1 uM preincubated for 10 mins followed by reaction initiation measured upto 60 mins in presence of NADPH; type: ADME, Microsome; conditions: time < 70 min, read-out: CLH; summary of the method: as §3
[21] = Stability in monkey liver microsomes assessed as intrinsic clearance measured per mg protein at 1 uM preincubated for 10 mins followed by reaction initiation measured upto 60 mins in presence of NADPH; type: ADME, Macaca mulatta, Microsome; conditions: rhesus monkey, time < 70 min, read-out: CLH; summary of the method: as §3
[22] = Apparent permeability across apical to basal side in MDCK-II cells at 10 uM measured for 120 mins by LC-MS/MS analysis; type: ADME, cell-based, Canis lupus familiaris; conditions: dog; summary of the method: as §5
[23] = Tmax in BALB/c mouse at 5 mg/kg, po measured for 24 hrs by LCMS analysis; type: ADME, organism-based; conditions: in vivo; summary of the method: as §2
[24] = Half life in BALB/c mouse at 2 mg/kg, iv measured for 24 hrs by LCMS analysis; type: ADME, organism-based; conditions: in vivo; summary of the method: as §4
[25] = Apparent volume of distribution in BALB/c mouse at 2 mg/kg, iv measured for 24 hrs by LCMS analysis; type: ADME, organism-based; conditions: in vivo, read-out: Vz; summary of the method: as §4
[26] = molecular target: T1, Protein cereblon/Tyrosine-protein kinase BTK (Homo sapiens) (UniProt Q06187+Q96SW2); experiment: PROTAC activity at CRBN/ BTK in human Ramos cells assessed as induction of BTK degradation at 100 nM incubated for 24 hrs by immunoblot analysis relative to control; type: cell-based
Summary of the method: (§6)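 Ramos cells in supplemented RPMI 1640 were plated at 3×10^5 cells/well and treated with compound for 24 h. Lysates in SDS sample buffer were heated at 100 °C for 15 min and run on 10% SDS-PAGE, then transferred to PVDF. Membranes were probed overnight at 4 °C for BTK, GSPT1 and β-actin.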

[27] = molecular target: T1, Protein cereblon/Tyrosine-protein kinase BTK (Homo sapiens); experiment: PROTAC activity at CRBN/ BTK in human Ramos cells assessed as induction of BTK degradation at 300 nM incubated for 24 hrs by immunoblot analysis relative to control; type: cell-based; summary of the method: as §6

T1 sequence (Q06187 2-659 limits assumed): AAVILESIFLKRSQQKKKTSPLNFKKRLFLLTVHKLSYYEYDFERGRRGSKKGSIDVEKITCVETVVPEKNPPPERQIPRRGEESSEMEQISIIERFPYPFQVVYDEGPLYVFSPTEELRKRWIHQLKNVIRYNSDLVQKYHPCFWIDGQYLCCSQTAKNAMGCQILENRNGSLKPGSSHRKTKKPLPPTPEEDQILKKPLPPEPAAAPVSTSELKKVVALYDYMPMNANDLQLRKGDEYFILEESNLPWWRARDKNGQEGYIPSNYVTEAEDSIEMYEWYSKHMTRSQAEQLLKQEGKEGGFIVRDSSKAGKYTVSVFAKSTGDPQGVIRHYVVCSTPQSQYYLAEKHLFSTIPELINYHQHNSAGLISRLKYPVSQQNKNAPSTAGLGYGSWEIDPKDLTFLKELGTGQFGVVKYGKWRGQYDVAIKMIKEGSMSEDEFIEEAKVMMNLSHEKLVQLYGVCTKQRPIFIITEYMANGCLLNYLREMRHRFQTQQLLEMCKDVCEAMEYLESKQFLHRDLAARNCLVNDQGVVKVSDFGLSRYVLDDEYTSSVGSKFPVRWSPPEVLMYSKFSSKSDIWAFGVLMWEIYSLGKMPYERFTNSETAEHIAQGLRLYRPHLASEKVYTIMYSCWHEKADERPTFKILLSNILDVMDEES
T1 sequence (Q96SW2 whole entry partner): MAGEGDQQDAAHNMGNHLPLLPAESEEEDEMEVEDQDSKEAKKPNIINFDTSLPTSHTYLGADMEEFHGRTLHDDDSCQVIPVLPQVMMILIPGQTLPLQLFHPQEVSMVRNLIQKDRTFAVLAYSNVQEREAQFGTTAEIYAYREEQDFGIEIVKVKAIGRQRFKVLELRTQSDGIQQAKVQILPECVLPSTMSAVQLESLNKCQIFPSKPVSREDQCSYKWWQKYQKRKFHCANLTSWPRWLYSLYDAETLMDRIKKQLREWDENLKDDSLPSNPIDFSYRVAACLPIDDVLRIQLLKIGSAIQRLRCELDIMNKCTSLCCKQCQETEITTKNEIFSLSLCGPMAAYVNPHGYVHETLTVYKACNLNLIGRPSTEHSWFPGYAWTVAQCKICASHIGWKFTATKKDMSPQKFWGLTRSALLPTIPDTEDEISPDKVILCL

Nc1ncnc2c1c(-c1ccc(Oc3ccccc3)cc1)nn2C1CCN(C2CN(C3CN(c4ccc5c(c4)C(=O)N(C4CCC(=O)NC4=O)C5=O)C3)C2)CC1 (stereo unspecified)
solubility [1]: Insoluble | solubility [2]: Insoluble

Nc1ncnc2c1c(-c1ccc(Oc3ccccc3)cc1)nn2C1CCN(C(=O)Cc2ccc(Nc3ccc4c(c3)CN(C3CCC(=O)NC3=O)C4=O)cc2)CC1 (stereo unspecified)
recovery at 2 h, 10 µM [3]: 98.5% | AUC(0-t) at 24 h [4]: 103 ng·h/mL | half-life [5]: 87 min | half-life at 1 µM [6]: 8.91 min | AUC(0-t) at 24 h [7]: 8120 ng·h/mL | bioavailability [8]: 0.51% | microsomal CLint at 1 µM [9]: 55.9 µL/min/mg | Cmax [10]: 83.2 ng/mL | half-life at 1 µM [11]: 28.5 min | microsomal CLint at 1 µM [12]: 48.7 µL/min/mg | clearance [13]: 4.08 mL/min/kg | recovery at 2 h, 10 µM [14]: 101% | microsomal CLint at 1 µM [15]: 107 µL/min/mg | half-life at 1 µM [16]: 24.8 min | half-life at 1 µM [17]: 13 min | Papp B→A at 2 h, 10 µM [18]: 0.25 ×10⁻⁶ cm/s | half-life at 1 µM [19]: 9.46 min | microsomal CLint at 1 µM [20]: 147 µL/min/mg | microsomal CLint at 1 µM [21]: 156 µL/min/mg | Papp A→B at 2 h, 10 µM [22]: 0.003 ×10⁻⁶ cm/s | Tmax [23]: 30 min | half-life [24]: 296 min | Vd [25]: 1.74 L/kg

Nc1ncnc2c1c(-c1ccc(Oc3ccccc3)cc1)nn2[C@@H]1CCCN(C(=O)Cc2ccc(Nc3ccc4c(c3)CN(C3CCC(=O)NC3=O)C4=O)cc2)C1 (stereo partly specified)
recovery at 2 h, 10 µM [3]: 107% | AUC(0-t) at 24 h [4]: 357 ng·h/mL | half-life [5]: 68.4 min | half-life at 1 µM [6]: 10 min | AUC(0-t) at 24 h [7]: 6400 ng·h/mL | bioavailability [8]: 2.23% | microsomal CLint at 1 µM [9]: 95 µL/min/mg | Cmax [10]: 364 ng/mL | half-life at 1 µM [11]: 23 min | microsomal CLint at 1 µM [12]: 60.3 µL/min/mg | clearance [13]: 5.17 mL/min/kg | recovery at 2 h, 10 µM [14]: 101% | microsomal CLint at 1 µM [15]: 115 µL/min/mg | half-life at 1 µM [16]: 14.6 min | half-life at 1 µM [17]: 12.1 min | Papp B→A at 2 h, 10 µM [18]: 0.071 ×10⁻⁶ cm/s | half-life at 1 µM [19]: 14.4 min | microsomal CLint at 1 µM [20]: 96.2 µL/min/mg | microsomal CLint at 1 µM [21]: 139 µL/min/mg | Papp A→B at 2 h, 10 µM [22]: 0.001 ×10⁻⁶ cm/s | Tmax [23]: 30 min | half-life [24]: 309 min | Vd [25]: 2.31 L/kg

Nc1ncnc2c1c(-c1ccc(Oc3ccccc3)cc1)nn2[C@@H]1CCCN(C(=O)c2ccc(Nc3ccc4c(c3)C(=O)N(C3CCC(=O)NC3=O)C4=O)cc2)C1 (stereo partly specified)
Activity [26]: 18.2% | Activity [27]: 20.1%

Nc1ncnc2c1c(-c1ccc(Oc3ccccc3)cc1)nn2[C@@H]1CCCN(C(=O)N2CC3(C2)CN(c2ccc4c(c2)C(=O)N(C2CCC(=O)NC2=O)C4=O)C3)C1 (stereo partly specified)
Activity [26]: 23.1% | Activity [27]: 24.5%

COCCc1ccc(OCC(O)CNC(C)C)cc1 (stereo unspecified) [METOPROLOL]
recovery at 2 h, 10 µM [3]: 97.1% | recovery at 2 h, 10 µM [14]: 95.9% | Papp B→A at 2 h, 10 µM [18]: 11.3 ×10⁻⁶ cm/s | Papp A→B at 2 h, 10 µM [22]: 21.1 ×10⁻⁶ cm/s
